# Measurements from ChEMBL document CHEMBL4513216, “Probing the Open Global Health Chemical Diversity Library for Multistage-Active Starting Points for Next-Generation Antimalarials” (ACS Infect Dis, 2020).
# Assay: Toxicity liver stage against HepG2, at 10uM
# Format: cell-based
# Design: test concentration 10 uM, cell line HepG2-A16-CD81EGFP
# Conditions: human, HepG2-A16-CD81EGFP cells; read-out: INHIBITION
# Outline: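 Uninfected HepG2-A16-CD81EGFP cells, 3 × 10^3 per well, 1536-well, plated on prespotted compound at 10 μM final, parasite-free screening media added to match infected plates; puromycin 10 μM positive, DMSO 0.5% negative; run in parallel with 48 h PbLuc assay at 37 °C, 5% CO2; viability by CellTiter-Glo luminescence, normalized to controls.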
row,SMILES,cytotoxicity at 10 µM [%]
1,CCN(CC)[C@H]1C[C@@H](Cc2cc(CO)on2)C1(C)C,9.12
2,COCCN1CCN(C(=O)C[C@@H]2C[C@@H](C(C)C)[C@H](CC#N)C=C2C)CC1,0.788
3,O=C1CC(c2ccncc2)c2c(c(C(=O)O)cn2-c2ccccc2)N1 (stereo unspecified),-3.7
4,O=C(NC1CCCCC1)c1ccc(Oc2ccc3nncn3n2)cc1,2.17
5,O=C(Nc1cccnc1-n1cc(Br)cn1)C1CCCC1,-33.1
6,COc1cccc2sc(N3CCN(C(=O)c4cc(C)on4)CC3)nc12,6.21
7,Cc1nnc(C2CCN(C(=O)c3ccsc3)CC2)s1,10.5
8,O=C(N[C@]12CC1CN(C(=O)c1ccco1)C2)c1ccoc1 (stereo partly specified),-1.48
9,CN(C)CCN1C(=O)CO[C@@H]2CN(c3ncc(F)cn3)C[C@H]21,0.81
10,Cc1ccsc1C(=O)NCC1COCc2c(C)nnn2C1 (stereo unspecified),-3.51
11,CN1CCN(Cc2cn3c(n2)CN(C(=O)c2ccco2)CC3)CC1,-4
12,O=C(c1cccs1)N1CC[C@H](O)[C@@H]1Cc1ccccc1,-5.99
13,Cc1cc(C(=O)N2C[C@@H]3COC[C@]3(c3nnc(C4CC4)o3)C2)on1,-10
14,O=C(NCCc1cc2nc(-c3ccncc3)ccn2n1)C1CCOCC1,4.59
15,COCC(=O)N1CCCCC1c1nc(N(C)C)ncc1-c1cc(C)no1 (stereo unspecified),5.93
16,c1cc(CN2CCCC(c3ccnc4nccn34)C2)ccn1 (stereo unspecified),-3.29
17,COCCC(=O)N1C[C@@H](c2ccc(F)c(F)c2)[C@@]2(CCCC(=O)N2)C1,-9.06
18,CCc1onc(C)c1C(=O)N1CCC(c2cc3ncccc3cn2)CC1,1.68
19,CNC(=O)c1cn[nH]c1C1(C)CCCN(Cc2ccccn2)C1 (stereo unspecified),-10.5
20,Cc1nc(Nc2nncs2)cc(C2CCCN2C)n1 (stereo unspecified),-22.6
21,Cc1cc(N)nc(C2(C)CCCN2C(=O)c2cnccn2)n1 (stereo unspecified),-27.1
22,O=C(c1cscn1)N1CCC(O)(Cn2ccc3ccncc32)CC1,-18.2
23,O=C(C1CCOCC1)N1CCC(O)(Cn2ccc3ccncc32)CC1,-19.8

row,SMILES,cytotoxicity at 10 µM [%]
1,COCCNC(=O)c1ccccc1-n1cc(CN)cn1,-23.6
2,Cc1nc(C2CCN(C(=O)c3cscn3)CC2)c2sccn12,-5.16
3,NCc1cn(-c2ccccc2C(=O)NCc2ccccc2Cl)cn1,-9.94
4,COCc1cc(O)nc(C2CCCN(Cc3cccc(Cl)c3Cl)C2)n1 (stereo unspecified),-7.47
5,Cc1cc(N(C)C)nc(NC2CCc3nc(C)nn3C2)n1 (stereo unspecified),5.56
6,CC(C)n1nnnc1-c1ccc(NC(=O)N(C)CCN(C)C)cc1F,-2.71
7,O=C(NCC(=O)N1CCCCC1)c1sccc1C1CC1,-136
8,COc1ccc2c(c1)CCCC2CC(=O)NCC(C)(C)C(=O)O (stereo unspecified),-1.2
9,Cc1cc(CNC(=O)NCCC(=O)N2CCCc3ccccc32)no1,-4.09
10,COc1cc2c(nn1)CCN(Cc1noc(CC(C)C)n1)C2,-1.02
11,COCCOc1ncccc1C(=O)N(C)c1ccc(OC)c(OC)c1,-46.7
12,CC(NC(=O)CNc1cc2c(cc1Cl)NC(=O)CO2)c1ccco1 (stereo unspecified),-0.0162
13,N#Cc1cn(CCN2CCc3ccccc3C2)c(=O)[nH]c1=O,4.47
14,COCCN1CCC(NC(=O)Cn2cc(C)c3ccccc32)CC1,-0.869
15,Cc1nn(C)c(Oc2ccccc2)c1CNC1CCOc2ccccc21 (stereo unspecified),4.88
16,COCCCNC(=O)Nc1cccc2c1CCN(S(C)(=O)=O)C2,2.87
17,Cc1cc(C)c(CNC(=O)NCC2COc3ccccc3C2)c(=O)[nH]1 (stereo unspecified),8.51
18,COCC(=O)N1CCCC1c1cccc(C)c1C (stereo unspecified),-1.32
19,Cn1cccc1C(=O)NS(=O)(=O)c1cnn(-c2ccccc2F)c1,-7.83
20,Cn1cc(CNCCc2nccs2)c(-c2cccnc2)n1,1.83
21,CC(C)c1noc(CN2CCOCC2C)n1 (stereo unspecified),3.95
22,O=S(=O)(NCCSc1nccn1C1CC1)c1ccccc1,-9.34
23,N#Cc1ccc(CN(CC(N)=O)Cc2cccc(F)c2)cc1,-2.01

row,SMILES,cytotoxicity at 10 µM [%]
1,COc1cccc(CNc2cccnc2-n2cccn2)c1OC,1
2,COc1cccc(COc2nc(C(C)C)no2)c1,-42.4
3,COc1ccccc1CN(Cc1nc(C)no1)C1CC1,2.77
4,Cc1noc(C)c1CN1CCCC1c1nnc2ccccn12 (stereo unspecified),-1.73
5,CCNC(=O)N1CCc2ccc(NC(=O)C(C)c3ccsc3)cc21 (stereo unspecified),-3.41
6,Cc1ccccc1C1(CNc2nnc(C)c(C)c2C#N)CCOCC1,-2.1
7,O=C(c1ccncn1)N1C[C@@H]2CN(Cc3cccnc3)CCO[C@@H]2C1,7.61
8,Cc1cccc(N2CCC3(CCCN(C(=O)Cc4cccnc4)C3)C2)n1 (stereo unspecified),0.824
9,CCn1c(CC2CCN(C(=O)c3cc(C(C)C)nn3C)CC2)n[nH]c1=O,-58.5
10,CCCC(=O)Nc1ccc(CC(=O)N(C)CCc2cn[nH]c2)cc1,4.84
11,COCCCC1CCN([C@@H]2c3ccccc3C3(CCNCC3)[C@H]2O)CC1,-4.67
12,Cn1ccnc1-c1cn(CCCc2csc(N)n2)nn1,0.963
13,COCCC1(CO)CCCN(Cc2cc(C(F)(F)F)ccc2F)C1 (stereo unspecified),-141
14,CCN(CC)CCn1cnc(-c2ccccc2)c1-c1cnn(CC)c1,3.37
15,CCCc1cnc(C)nc1N1CCC(Cn2cc(C(C)O)nn2)CC1 (stereo unspecified),1.92
16,CCOCCC(=O)N1CCCCC1CCn1cccn1 (stereo unspecified),-0.168
17,CCOCC1CCN(C(=O)C(c2cccc(F)c2)N(C)C)CC1 (stereo unspecified),-4.57
18,N#Cc1cccc(N2CCC(CO)(CCOc3ccccc3)CC2)n1,-42.8
19,CCOC(=O)CC1CCCCN1C(=O)c1cc(C)on1 (stereo unspecified),5.53
20,COCCCN1CC2(CCCN(CCn3cc(Cl)cn3)C2)CCC1=O (stereo unspecified),5.97
21,CNc1nc2c(c(C(=O)N3CCCC3)n1)CN(Cc1ccco1)CC2,-113
22,COC(=O)c1cccc(C(=O)N2CCCCC2CCn2ccnc2C)c1 (stereo unspecified),14.5
23,CN(Cc1ccsc1)C(=O)CN1CCCC(Cn2cncn2)C1 (stereo unspecified),-11.3

row,SMILES,cytotoxicity at 10 µM [%]
1,Cc1csc(C2CCCCN2C(=O)c2cc(C)n(C)n2)n1 (stereo unspecified),-17.9
2,CCN(CC)CC1CCN(C(=O)CCn2cccn2)CC1,-13.3
3,Cc1ccc(-c2cc(CNC(=O)N3CCC(N(C)C)CC3)on2)cc1,-10.8
4,CC(C)CCN(C(=O)c1nc(S(C)(=O)=O)n2ccccc12)C1CC1,-2.63
5,Cc1ncc(Cl)c(C(=O)N2CCCC(n3nc(C)nc3C)C2)n1 (stereo unspecified),-0.426
6,Cc1cc(NC(=O)CNC2CCc3ncnn3C2)no1 (stereo unspecified),-6.73
7,Nc1cc2c(nn1)CCN(C(=O)C1CCc3ccccc31)C2 (stereo unspecified),-6.58
8,Cc1cnn(CCNCC(O)COc2ccc3ccccc3c2)c1 (stereo unspecified),-6.31
9,Cc1cnn(CCC(=O)N2CCCN(c3nc(C)cs3)CC2)c1,-4.05
10,COc1ccc(OC)c(C(O)CNC(=O)Nc2cccnc2OC)c1 (stereo unspecified),-22.4
11,CCc1nc(CN(C(C)=O)C2CCN(CC3CCOCC3)C2)no1 (stereo unspecified),-3.84
12,Cc1nc(C)n(CC2CCCN2CCOc2ccccc2C#N)n1 (stereo unspecified),-4.17
13,Cn1cc(CC(=O)N2CCCC(n3cncn3)C2)cn1 (stereo unspecified),-3.54
14,O=C(NCc1ccccc1-n1cccn1)N1CCC(N2CCCC2)C1 (stereo unspecified),-0.554
15,Cc1nn(-c2ccccc2)nc1C(=O)N1CCCC(n2cccn2)C1 (stereo unspecified),-9.53
16,CC(Cn1ccnc1)NC(=O)NCc1cccnc1OC1CCCC1 (stereo unspecified),-13.3
17,CCc1nc(C2CCCN2C(=O)c2cc(Cl)c[nH]2)no1 (stereo unspecified),-12.2
18,O=C(Nc1ccccc1)N1CCN(Cc2noc(C3CC3)n2)CC1,2.82
19,N#Cc1cnn(-c2ccc(C(=O)N(C3CCCCC3)C3CC3)cc2)c1N,-2.54
20,COc1ccc(Cl)cc1CC(=O)N1CCN(CC(C)O)CC1 (stereo unspecified),-17.1
21,O=C(COCc1ccccc1Cl)N1CCCC(n2ccnc2)C1 (stereo unspecified),-25.1
22,O=C(c1sccc1C1CC1)N1CCN(Cc2cscn2)CC1,1.97
23,Cc1nc(CN(C)C2CCN(Cc3cccc(F)c3)C2)no1 (stereo unspecified),-15

row,SMILES,cytotoxicity at 10 µM [%]
1,Cc1nnc(NC(=O)CN2CCOC(Cn3cccn3)C2)s1 (stereo unspecified),-7.44
2,Cc1nc2ccccc2nc1CN1CCCCC1Cn1cccn1 (stereo unspecified),3.94
3,CC(C)S(=O)(=O)C(C)C(=O)NCc1cccc(N2CCCCC2=O)c1 (stereo unspecified),-7.91
4,Cc1cc(NC(=O)CN2CCN(c3nccs3)C(C)C2)n(C)n1 (stereo unspecified),-4.2
5,C[C@H]1CN2C[C@H](O)CC2CN1Cc1ccc2nccnc2c1 (stereo partly specified),-1.23
6,Cc1cc(Nc2ccccn2)nc(C2CCCN(CCO)C2)n1 (stereo unspecified),1.26
7,c1cncc(-c2nccc(CN3CCC(N4CCCCC4)CC3)n2)c1,-26
8,Cn1cc(N2C(=O)CC[C@@H]3[C@H]2CCN3CCc2ccccc2)cn1,15.6
9,O=C(N1CCCO1)[C@@]12CCO[C@@H]1CCN(Cc1cccnc1)C2,-4.26
10,c1cncc(CN2CCC3(COCCN(C4CCOCC4)C3)C2)c1 (stereo unspecified),1.46
11,COCCn1cc2c(n1)C(CNCc1cccc(OC)c1)OCC2 (stereo unspecified),-4.52
12,CCN1CCN(C)C2(CCN(Cc3ccsc3)CC2)C1=O,0.317
13,CCOC1COC2(CCN(Cc3ccc(C)cc3)CC2)C1 (stereo unspecified),-8.28
14,COc1cc(CNCCn2ccnc2)cc2c1OCO2,5.17
15,COc1ccc(CN2CCO[C@H]3CN(C4CCC4)CC[C@H]3C2=O)cc1,-148
16,Cc1ccc(C(=O)N2CCn3cc(CN4CCCCC4)nc3C2)o1,4.75
17,Cc1noc([C@@]23CCO[C@@H]2CCN(CC2CCOCC2)C3)n1,-2.1
18,Cc1cnc(N2C[C@@H]3C[C@H](C(=O)N(C)C)[C@H](C2)O3)nc1,-2.47
19,COc1ccc(CN2C[C@@H]3C(CC(=O)N4CCCC4)[C@@H]3C2)cc1 (stereo partly specified),-13.8
